Measurements as given in ChEMBL document CHEMBL2406967, “Contribution of Cage-Shaped Structure of Physalins to Their Mode of Action in Inhibition of NF-κB Activation” (ACS Med Chem Lett, 2013).
Calls of active or inactive are those of the source. The calls are words filed in the database; no cut-off is given here.

What was measured:
[1] = Inhibition of TNFalpha-induced NF-kappaB activation (unknown origin) expressed in human HeLa cells pretreated 30 mins before TNFalpha addition after 7 hrs by luciferase reporter gene assay; format: cell-based
Procedure, shortened: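 HeLa cells stably transfected with an NF-κB reporter construct, stimulated with TNF-α; IC50 values are means of three independent experiments, with standard deviation.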

HeLa [2] = experiment: Inhibition of NF-kappaB (unknown origin) expressed in human HeLa cells assessed as inhibition of TNFalpha-induced RelA nuclear translocation pretreated 30 mins before TNFalpha addition measured after 15 mins by Western blot analysis
[3] = molecular target: T1, NF-kappa-B inhibitor alpha (Homo sapiens) (UniProt P25963); experiment: Inhibition of TNFalpha-induced IkappaBalpha (unknown origin) degradation expressed in human HeLa cells at 50 uM pretreated […] before TNFalpha addition […] by ELISA; format: cell-based
T1 sequence (whole entry): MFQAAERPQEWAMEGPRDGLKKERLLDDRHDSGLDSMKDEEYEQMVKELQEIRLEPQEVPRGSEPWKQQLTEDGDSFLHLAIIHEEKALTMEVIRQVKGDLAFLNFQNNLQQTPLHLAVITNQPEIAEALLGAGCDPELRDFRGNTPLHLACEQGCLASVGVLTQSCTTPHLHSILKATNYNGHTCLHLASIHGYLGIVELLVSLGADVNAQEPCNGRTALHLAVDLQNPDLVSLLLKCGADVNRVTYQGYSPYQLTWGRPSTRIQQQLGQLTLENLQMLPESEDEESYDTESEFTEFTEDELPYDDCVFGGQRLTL

HeLa [4] = experiment: Inhibition of NF-kappaB (unknown origin) expressed in human HeLa cells assessed as inhibition of TNFalpha-induced p50 nuclear translocation pretreated 30 mins before TNFalpha addition measured after 15 mins by Western blot analysis
HeLa [5] = experiment: Ratio of IC50 for TNFalpha-induced NF-kappaB (unknown origin) activation expressed in human HeLa cells to IC50 for TNFalpha-induced IkappaBalpha (unknown origin) phosphorylation expressed in human HeLa cells; format: cell-based
HeLa [6] = experiment: Inhibition of NF-kappaB (unknown origin) expressed in human HeLa cells assessed as inhibition of TNFalpha-induced DNA binding of RelA pretreated 30 mins before TNFalpha addition measured after 30 mins by EMSA
HeLa [7] = experiment: Inhibition of NF-kappaB (unknown origin) expressed in human HeLa cells assessed as inhibition of TNFalpha-induced DNA binding of p50 pretreated 30 mins before TNFalpha addition measured after 30 mins by EMSA
HeLa [8] = experiment: Inhibition of NF-kappaB (unknown origin) expressed in human HeLa cells assessed as inhibition of TNFalpha-induced RelA nuclear translocation at 100 uM […] by Western blot analysis; format: cell-based
Procedure, shortened: (§1)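 HeLa cells pretreated 30 min with a range of compound concentrations or DMSO, then stimulated with TNF-α (50 ng/mL) for 15 min. Cytoplasmic and nuclear fractions were immunoblotted for RelA and p50. Tubulin marked the cytoplasmic fraction and PARP the nuclear fraction.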

HeLa [9] = experiment: Inhibition of NF-kappaB (unknown origin) expressed in human HeLa cells assessed as inhibition of TNFalpha-induced p50 nuclear translocation at 100 uM […] by Western blot analysis; format: cell-based; procedure, shortened: as §1

Compound | IC50 [1] | inhibition [3] | also measured
CC1=C(C)C(=O)O[C@@H]([C@](C)(O)C2=CC[C@@]3(O)[C@@H]4CC=C5CC=CC(=O)[C@]5(C)[C@H]4CC[C@]23C)C1 | 20.8 µM |  | 
CC1=C(C)C(=O)O[C@@H]([C@](C)(O)[C@H]2CC[C@@]3(O)[C@@H]4CC=C5CC=CC(=O)[C@]5(C)[C@H]4CC[C@]23C)C1 | 20.7 µM |  | 
C=C1C(=O)O[C@@H]2C[C@@]1(C)[C@@H]1C(=O)[C@]3(O)O[C@]14[C@@]2(C)OC(=O)[C@@]4(O)CC[C@H]1[C@H]3CC=C2CC=CC(=O)[C@@]21C | 6.54 µM | 0.8% | inhibition (HeLa [2]): Dose-dependent effect; inhibition (HeLa [4]): Dose-dependent effect
C[C@]12C(=O)C=CCC1=C[C@@H](O)[C@@H]1[C@@H]2CC[C@@]2(O)C(=O)O[C@@]3(C)[C@H]4C[C@]5(C)[C@@H](CO[C@@]16O[C@]23[C@H]5C6=O)C(=O)O4 | 11.4 µM | -3.8% | 
C[C@]12C(=O)C=CCC1=CC[C@@H]1[C@@H]2CC[C@]2(O)C(=O)O[C@@]3(C)[C@H]4C[C@@](C)([C@@H]5C(=O)[C@]1(O)O[C@@]532)[C@](C)(O)C(=O)O4 | > 50 µM |  | 
C[C@H]1C(=O)OC[C@H]1C[C@@H](O)[C@](C)(O)[C@]1(O)CC[C@@]2(O)[C@@H]3CC=C4CC=CC(=O)[C@]4(C)[C@H]3CC[C@]12C | 33.2 µM |  | 
C[C@H]1C(=O)OC[C@H]1C[C@@H](O)[C@](C)(O)[C@@]1(O)CC[C@@]2(O)[C@@H]3CC=C4CC=CC(=O)[C@]4(C)[C@H]3CC[C@]12C | 32.4 µM |  | 
C#C[C@]12O[C@H]3OC[C@H]4C(=O)O[C@H](C[C@@]4(C)[C@@H]1C3=O)[C@]2(C)O | 104 µM |  | 
C[C@@]12C[C@H]3OC(=O)[C@@H]1CO[C@@H]1O[C@@]4([C@H](O)C(=O)O[C@@]34C)[C@H]2C1=O | > 200 µM |  | 
CC(=O)O[C@@H]1C(=O)O[C@@]2(C)[C@H]3C[C@]4(C)[C@@H](CO[C@@H]5O[C@]12[C@H]4C5=O)C(=O)O3 | > 200 µM |  | 
C[C@@]12C[C@H]3OC(=O)[C@@H]1CO[C@@H]1O[C@@]4([C@H](OCc5ccccc5)C(=O)O[C@@]34C)[C@H]2C1=O | 43.6 µM |  | 
C=C1C(=O)O[C@@H]2C[C@@]1(C)[C@@H]1C(=O)[C@@H](O)O[C@@]13[C@H](OCc1ccccc1)C(=O)O[C@@]23C | 85.8 µM |  | 
C[C@@]12C[C@H]3OC(=O)[C@]1(O)CO[C@]14O[C@@]5([C@H]2C1=O)[C@@]3(C)OC(=O)[C@@]5(O)CC[C@H]1[C@H]4C[C@H]2O[C@]23CC=CC(=O)[C@]13C [25-HYDROXY PHYSALIN F] | 4.38 µM | 29% | Ratio IC50 (HeLa [5]): 10
C[C@@]12C[C@H]3OC(=O)[C@]1(O)CO[C@]14O[C@@]5([C@H]2C1=O)[C@@]3(C)OC(=O)[C@@]5(O)CC[C@H]1[C@H]4C[C@@H]2O[C@@]23CC=CC(=O)[C@]13C [25-HYDROXY PHYSALIN J] | > 50 µM |  | 
C=C1C(=O)O[C@@H]2C[C@@]1(C)[C@@H]1C(=O)[C@]3(O)O[C@]14[C@@]2(C)OC(=O)[C@@]4(O)CC[C@H]1[C@H]3[C@H](O)C=C2CC=CC(=O)[C@@]21C [PHYSALIN A] | 22.7 µM | -3.4% | 
C[C@]12C(=O)C=CCC1=CC[C@@H]1[C@@H]2CC[C@]2(O)C(=O)O[C@@]3(C)[C@H]4C[C@]5(C)[C@@H](CO[C@@]16O[C@@]32[C@H]5C6=O)C(=O)O4 [PHYSALIN B] | 6.07 µM | 7% | inhibition (HeLa [6]): Dose-dependent effect; inhibition (HeLa [2]): Dose-dependent effect; inhibition (HeLa [7]): Dose-dependent effect; inhibition (HeLa [4]): Dose-dependent effect
C[C@@]12C[C@H]3OC(=O)[C@@H]1CO[C@]14O[C@]5([C@H]2C1=O)[C@@](O)(CC[C@H]1[C@H]4C[C@H]2O[C@]24CC=CC(=O)[C@]14C)C(=O)O[C@@]35C [PHYSALIN F] | 2.53 µM | 45.2% | Ratio IC50 (HeLa [5]): 10
C[C@@]12C[C@H]3OC(=O)[C@@H]1CO[C@@]14O[C@]5(C2C1=O)[C@@](O)(CC[C@H]1[C@H]4C[C@@H]2O[C@@]24CC=CC(=O)[C@]14C)C(=O)O[C@@]35C [PHYSALIN J] | 36.2 µM |  | 
C[C@@H]1C(=O)O[C@@H]2C[C@@]1(C)[C@@H]1C(=O)[C@]3(O)O[C@]14[C@@]2(C)OC(=O)[C@@]4(O)CC[C@H]1[C@H]3[C@H](O)C=C2CC=CC(=O)[C@@]21C [PHYSALIN O] | > 50 µM |  | 
CC1=C(C)C(=O)O[C@@H]([C@](C)(O)[C@]2(O)CC[C@@]3(O)[C@@H]4C[C@H]5O[C@]56CC=CC(=O)[C@]6(C)[C@H]4CC[C@]23C)C1 [WITHANOLIDE E] | 0.98 µM | 46.8% | Ratio IC50 (HeLa [5]): 10
CC1=C(C)C(=O)O[C@@H]([C@](C)(O)[C@]2(O)CC[C@@]3(O)[C@@H]4CC=C5CC=CC(=O)[C@]5(C)[C@H]4CC[C@]23C)C1 [WITHANOLIDE F] | 2 µM |  | inhibition (HeLa [6]): Dose-dependent effect; inhibition (HeLa [8]): Active; inhibition (HeLa [7]): Dose-dependent effect; inhibition (HeLa [9]): Active
